Laboratory results: paper PMC3246390 (Organic & biomolecular chemistry, 2011)
Entries after “also recorded” stand apart in the source; their conditions may differ. Like-named read-outs stand apart in the source and are kept apart here.

Assays:
mice [1] = settings: cited from earlier work
[2] = molecular target: T1, mouse Vα14Vβ8.2 NKT TCR (glycolipid presented by mouse CD1d) (Mus musculus, UniProt P11609); type: binding; settings: for Kass / Kdiss: Langmuir 1:1 model; for Kdiss: TCR dissociation from mouse CD1d-glycolipid complex
T1 sequence (P11609 19-297): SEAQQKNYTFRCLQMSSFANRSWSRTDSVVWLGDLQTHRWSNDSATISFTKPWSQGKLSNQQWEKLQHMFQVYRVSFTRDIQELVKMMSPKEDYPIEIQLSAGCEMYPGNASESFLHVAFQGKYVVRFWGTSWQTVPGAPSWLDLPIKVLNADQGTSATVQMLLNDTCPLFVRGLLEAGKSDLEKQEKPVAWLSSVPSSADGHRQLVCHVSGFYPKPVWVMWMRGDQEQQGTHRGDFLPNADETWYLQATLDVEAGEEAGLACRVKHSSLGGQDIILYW
T1 sequence (P01887 21-119 partner): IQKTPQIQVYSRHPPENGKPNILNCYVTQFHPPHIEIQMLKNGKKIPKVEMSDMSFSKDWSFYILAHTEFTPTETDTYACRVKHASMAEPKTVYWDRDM
T1 sequence (P01849 1-110 partner): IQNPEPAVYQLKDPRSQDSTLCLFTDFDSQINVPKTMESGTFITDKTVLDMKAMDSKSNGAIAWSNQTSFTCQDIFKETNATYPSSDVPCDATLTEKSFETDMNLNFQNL

mice [3] = type: in vivo; settings: 5 µg intraperitoneal; for cytokine secretion (INF-γ and IL-4): IL-4 at 4h and INF-γ at 16h
Outline: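 Each mouse received an intraperitoneal injection of 5 µg glycolipid (6"-modified α-GalCer analogues, galacturonic acid and α-d-fucopyranosyl types). Serum IL-4 was measured at 4 h and serum INF-γ at 16 h after injection.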

[4] = tested on: lung and breast cancer in mice; settings: lung and breast cancer (GSL-1’: mice bearing lung cancer, equal doses); cited from earlier work
mice [5] = settings: i.v. administration; cited from earlier work
[6] = SPR, TCR binding to mouse CD1d-glycolipid complex
[7] = read-out: KD(Kdiss/Kass), SPR, TCR binding to mouse CD1d-glycolipid complex

Row | Compound | Kass [2, 6] [M⁻¹ s⁻¹] | Kdiss ([2]; SPR) [s⁻¹] | Kd [2, 7] [nM] | cytokine secretion (INF-γ and IL-4) (mice [3]; serum) | further results
1 | 1-O-(6-deoxy-α-D-galactopyranosyl)-2-hexacosylamino-octadecane-1,3,4-triol [compound 4] | 80000 ± 3000 | 0.00526 ± 0.00029 | 64.8 ± 6 | – | IFN-γ induction compared to α-GalCer (mice [1]): superior to α-GalCer
2 | 1-O-(6-deoxy-α-D-galactopyranosyl)-2-hexacosylamino-octadecane-1,3,4-triol [compound 12] | 100000 ± 20000 | 0.00648 ± 0.0018 | 74.4 ± 25 | weak cytokine secretion; also recorded: low cytokine release | –
3 | 1-O-(α-D-galactopyranosyluronate)-2-hexacosylamino-octadecane-1,3,4-triol [compound 13] | 100000 ± 9000 | – | 165 ± 38.3 | minor cytokine secretion | efficacy towards cancer compared to α-GalCer [4]: more effective; secretion of INF-γ compared to α-GalCer (mice [5]): drastically lower secretion of INF-γ
4 | CCCCCCCCCCCCCCCCCCCCCCCCCC(=O)N[C@@H](CO[C@H]1O[C@H](CO)[C@H](O)[C@H](O)[C@H]1O)[C@H](O)[C@H](O)CCCCCCCCCCCCCC [KRN7000 (1), α-galactosylceramide, reference compound] | – | – | – | – | Kd [2]: 11.2 ± 0.2 nM; kon ([2]; read-out: Kass): 130000 M⁻¹ s⁻¹; koff ([2]; read-out: Kdiss): 0.00145 s⁻¹
5 | CCCCCCCCCCCCCCC(O)C(O)C(CO[C@H]1O[C@H](C(=O)O)[C@H](O)[C@H](O)[C@H]1O)NC(=O)CCCCCc1ccccc1 (stereo partly drawn) [compound 14, 1-O-(α-D-galactopyranosyluronate)-2-(6-phenylhexanoyl)amino-octadecane-1,3,4-triol] | 110000 ± 6000 | 0.00811 ± 0.0012 | 75.3 ± 15.2 | abolishes all activity; also recorded: low cytokine release | –
6 | α-C-GalCer [compound 3, reference compound] | – | – | – | – | Th1/Th2 polarization (mice [3]; INF-γ versus IL-4): no polarization; IL-4 secretion (Th2 response) (mice [3]; serum, measured at 4h): strong Th2 response; INF-γ secretion (mice [3]; serum, measured at 16h): superior INF-γ inducer
